Experiments:
[1] = In vivo oral gavage study, blood; set-up: species or system New Zealand White rabbits; conditions: male rabbits, 60 g HED
Procedure, shortened: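 Male adult New Zealand White rabbits (3.0 ± 0.3 kg) on high-fibre diet, fasted ~16 h, stratified by body weight, n=6/group. Free or pea-protein-nanoparticle-encapsulated test compound was given by oral gavage at 60 g per 70 kg adult HED, scaled by rabbit body-surface-area factors to an individual per-kg dose. Marginal ear vein blood was sampled pre-dose to 24 h (11 time-points); BHB was measured by assay kit.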

[2] = system: rats; conditions: 14 to 21 g/kg bw/day; cited from earlier work

With C[C@@H](O)CC(=O)OCC(O)CO (stereo partly drawn) [KM, (R)-3-hydroxybutyrate monoglyceride] the “[BHB]max” value [1] was 1.33 mmol/L, the MRT ([1]; blood BHB) was 6.60 h and the Tmax ([1]; blood BHB) was 0.75 h. For the same compound, the “systemic toxicity in vivo” value [2] was “no systemic toxicity”.

From publication PMC12744579 (Nanotechnology, Science and Applications, 2025)
